Bioassay records from PubChem.
SKN-1 inh – suppressors of acrylamide-induced Pgst-4::GFP reporter in worms, primary screen, SKN-1 inhibitor project, whole organism, uHTS, GFP/RFP fluorescence ratio, strain VP596; C. elegans VP596 Pgst-4::GFP/RFP ratio, 24 h; inhibition, % at 21.8 µM; 0.49% of 360,000 active;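 active = interference check ratio from 0.5 to 1.5 plus GFP to RFP signal ratio inhibition reaching or exceeding a fixed threshold, cut at about 30% in these data, passing the limit was not always enough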
GRK2 aptamer HTS – compounds blocking aptamer binding on GRK2 – biochemical, human GRK2, bead flow cytometry, HTS, primary screen. Beta-adrenergic receptor kinase 1 (Homo sapiens), P25098. FAM-aptamer displacement from GRK2. inhibition of aptamer binding, % at 10 µM. 0.59% of 330,000 active;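 active = inhibition of aptamer binding above 40%, roughly 3 SD of noise, on plates passing a quality check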;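 also: median bead fluorescence of bound FAM aptamer so fluorescent compounds give negative values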
Myeloid diff MLP – induction of myeloid progenitor differentiation, primary screen, cell-based, flow cytometry, MLPCN library; AID 624256, 2012; 1% of 360,000 active; ER-HoxA9 myeloid progenitors, lysozyme-GFP differentiation; calls only at 10 µM;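 active = normalized GFP-positive differentiation at or above the plate's own cutoff, the solvent-only control mean plus 3 SD; inconclusive = no clear call, values can overlap the other calls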;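 also: cells exposed to compound for four days before flow analysis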
Rin1 Abl inh – inhibitors of Rin1-Abl protein binding, primary screen, biochemical, TR-FRET; Tyrosine-protein kinase ABL1 (Homo sapiens) + Ras and Rab interactor 1 (Homo sapiens), …; inhibition, % at 7.35 µM; 0.4% of 360,000 active; AID 588664, 2011; in the data active = inhibition above about 5%, passing the limit was not always enough
Rce1 inh – yeast Rce1p protease inhibitors, primary screen, biochemical, fluorescence, cell-free homogeneous. AID 2563, 2010. 0.27% of 290,000 active. yeast membranes, quenched prenylated peptide cleavage fluorescence. calls only;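 active = fall in fluorescence gain of 50% or more versus controls, with final raw signal at or below 3038400; inconclusive = same 50% fall but final raw signal above 3038400; inactive = fall in fluorescence gain under 50%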;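 also: plate controls were neutral control wells for no effect and wells lacking membranes for full effect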
T cell HTS – modulators of CD8 T cell-vesicle binding, primary screen, mouse 2C CD8+ T cells, flow cytometry. AID 2052, 2009. 0.068% of 330,000 active. response (vesicle binding), % at 7 µM. 2C CD8+ T cell-vesicle binding; hits give low values;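 active = response, share of CD8 T cells binding vesicles, and their 90th percentile fluorescence all below set limits, cut at about 80% in these data, passing the limit was not always enough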;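 also: values below 100% mean blocked vesicle binding to the CD8+ T cells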
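Material: 2C TCR transgenic mouse naive CD8+ T cells, MACS-purified. Also added: QL9-charged Drosophila Ld/ICAM-1/B7-1 vesicles. Timing: binding 1.5 h at 37 °C. Measured by: high-throughput flow cytometry with anti-B7-1 and anti-CD8 staining. Read-out: percent CD8+ FL2 mean versus row control. Controls: Unloaded micro-vesicles (low), QL9 vesicles with 0.7% DMSO (high).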
An asterisk follows results filed as active; i = inactive; ? = inconclusive; . = no result shown; + = active, no number. Most compounds without a hit are left out; they make up all but 2.6% or so of the library.

SMILES	SKN-1 inh	GRK2 aptamer HTS	Myeloid diff MLP	Rin1 Abl inh	Rce1 inh	T cell HTS
CCNC(=O)c1cc2c(c(-c3cccc(-c4cccnc4)c3)n1)[C@H](CCO)N(S(C)(=O)=O)C2	3.8	.	i	.	.	.
CCCCCCC#Cc1ccc2c(c1)COc1c3ccccc3nn1-2	5.2	3.0	i	2.6	i	0.0*
COc1nc(-c2ccccc2)ccc1-c1noc(-c2ccccc2F)n1	7.3	0.0	i	-0.7	+	281.3
CC(=O)Nc1ccc(C(=O)NCC(c2ccco2)N(C)C)cc1 (centres undefined)	11.0	1.0	i	2.5	i	264.5
S=c1nc[nH]c2c1sc1nc(N3CCOCC3)c3c(c12)CCCC3	6.4	4.0	i	-3.8	i	341.5
COC(=O)C1=CNC=C(C(=O)OC)C1c1ccc(Cl)cc1	7.7	0.0	+	0.4	i	425.5
O=C(CN1C(=O)/C(=C\c2cccc(Br)c2)Oc2ccccc21)NCC1CCCO1 (centres undefined)	-6.5	4.0	i	4.8	+	160.9
COCc1ccc(C(=O)N2CCCC(Nc3ccc4c(c3)OCCO4)C2)o1 (centres undefined)	-5.3	3.0	i	-2.1	i	0.0
N#CCCN(C(=O)COC(=O)c1n[nH]c2ccccc12)c1ccccc1	3.7	0.0	i	4.2	.	266.0
CCC(COC)NC(=O)CCc1nnc(Cc2cccc(C(F)(F)F)c2)o1 (centres undefined)	-4.0	1.0	i	1.5	+	323.9
CCn1c(/C=C/c2c(C)[nH]c3ccccc23)nc2ccccc2c1=O	1.9	13.0	+	0.5	i	233.3
Cc1cnc(NC(=O)[C@H](C)N2C(=O)C3CCCCC3C2=O)s1 (some centres undefined)	-8.3	0.0	i	1.9	i	303.8
Cc1ccc(S(=O)(=O)N2CCN(Cc3csc(C)n3)CC2)cc1	12.1	2.0	+	0.9	i	321.9
CN(C)CCNC(=O)/C(=C/c1ccc(-c2cccc(Cl)c2)o1)NC(=O)c1ccccc1	-5.8	0.0	i	1.8	i	225.8
Brc1cc2c(cc1-c1nc3ccccc3s1)OCO2	7.9	3.0	i	-2.0	i	i
CC(C)CNc1ncnc2[nH]ncc12	4.7	.	i	3.3	.	.
O=C(CNS(=O)(=O)c1ccc(Br)cc1)NC1CCCC1	3.0	5.0	i	1.9	i	365.9
CC1(C)CC2CC(C)(CN2S(=O)(=O)c2ccc(C(=O)Nc3ccc(S(=O)(=O)N4CCOCC4)cc3)cc2)C1 (centres undefined)	-0.4	5.0	i	0.2	i	236.4
Cc1ccc(S(=O)(=O)/N=C2/C=C(Sc3ncn[nH]3)C(=O)c3ccccc32)c(C)c1	.	1.0	.	.	.	473.2
Cc1ccc(NS(=O)(=O)c2ccc(C(=O)NCc3ccc(S(N)(=O)=O)cc3)cc2)cc1	13.4	2.0	i	0.8	.	168.2
O=C1NC2(C=Cc3c(ccc4ccccc34)O2)Oc2ccccc21 (centres undefined)	23.2	0.0	i	-2.0	+	186.3
C[C@H](CO)N1C[C@H](C)[C@H](CN(C)C(=O)Nc2ccc(C(F)(F)F)cc2)Oc2ncc(Br)cc2C1=O	-0.7	.	i	3.5	.	.
CS(=O)(=O)N(CC(=O)Nc1ccc2c(c1)OCO2)c1ccc2c(c1)OCO2	21.6	0.0	i	0.6	i	208.8
COc1ccc(N/C=C\C(=O)c2ccc3ccccc3c2)cc1	19.8	3.0	i	0.1	i	578.0
Cc1cccc(N2CCN(C(=O)c3cc4c(=O)n(C)c5ccccc5c4n3C)CC2)c1C	3.6	0.0	+	0.1	i	280.6
CNc1cccc2c1C(=O)c1ccccc1C2=O	45.1*	0.0	i	-7.7	i	691.4
Cc1ccc(Cc2c(C)[nH]c(=S)[nH]c2=O)cc1	-0.6	1.0	i	0.7	i	550.2
Cc1cccc(NC(=O)CCS(=O)(=O)c2ccc(Br)cc2)c1	5.9	3.0	i	-0.2	i	151.0
